For assay [1], the system named is Haemophilus influenzae. In words: Antimicrobial activity against nontypeable Haemophilus influenzae isolate 2019 expressing GFP isolated from patient with COPD assessed as inhibition biofilm formation at 0.25 ug/mL after 2 days. Format: functional, organism-based. Summed up: (§1)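 Flow cell: GFPmut3-expressing strain 2019 (kanamycin selection before inoculation) grown under a glass coverslip at 37°C. Medium was 1% BHI with NAD and hemin (1% final) in 150 mM NaCl, flowing at 0.08 ml/min, with or without antibiotic. Established-biofilm arm: no drug days 0–2, then drug days 2–4. Confocal imaging; biomass and maximal thickness by COMSTAT; n = 3.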

Assay [2] has as its system Haemophilus influenzae. In words: Antimicrobial activity against nontypeable Haemophilus influenzae isolate 2019 expressing GFP isolated from patient with COPD by broth microdilution method. Format: functional. Summed up: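 MIC for strain 2019 carrying pRSM2211, by CLSI broth microdilution, done in a clinical microbiology laboratory.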
In assay [3] the test system is Haemophilus influenzae. Nature of the assay: Antimicrobial activity against azithromycin-resistant nontypeable Haemophilus influenzae isolate S53 assessed as inhibition of biofilm formation at 16 ug/mL after 7 hrs using crystal violet. Format: functional, organism-based.
Assay [4] relates to Haemophilus influenzae. In words: Antimicrobial activity against azithromycin-resistant nontypeable Haemophilus influenzae isolate S61 assessed as inhibition of biofilm formation at >64 ug/mL. Format: functional, organism-based. In short, it runs like this:
(§2)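 Static-culture biofilm: mid-log-phase bacteria in BHI broth with 10 μg/ml hemin and 10 μg/ml NAD, azithromycin 0.06 to 64 μg/ml, flat-bottom polystyrene 96-well plates, 37°C. Planktonic growth read hourly as A490 over the first 7 h. Biomass at the air-liquid interface stained with crystal violet at 24 h, same wells. Representative data, n = 3.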

For assay [5], the system named is Haemophilus influenzae. Nature of the assay: Antimicrobial activity against nontypeable Haemophilus influenzae isolate 2019 expressing GFP isolated from patient with COPD assessed as decrease in biomass of biofilm in 2 days established biofilm at 0.125 ug/mL after 4 days using flow cell culture. Format: functional, organism-based. Summed up: (§3)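 Flow cell: GFPmut3-expressing strain 2019 (pRSM2211, kanamycin selection before inoculation) attached under a glass coverslip. Medium: 1% BHI with NAD and hemin ([…]) in 150 mM NaCl, 0.08 ml/min flow, 37°C. Antibiotic at 0.125 μg/ml, either from inoculation or added after 2 days. Confocal imaging; biomass and maximal thickness by COMSTAT (n = 3).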

The test system of assay [6] is Haemophilus influenzae. Nature of the assay: Antimicrobial activity against azithromycin-resistant nontypeable Haemophilus influenzae isolate S34 assessed as inhibition of biofilm formation at >64 ug/mL. Format: functional, organism-based. In short, it runs like this: as §2
The subject of assay [7] is Haemophilus influenzae. Nature of the assay: Antimicrobial activity against nontypeable Haemophilus influenzae isolate 2019 expressing GFP isolated from patient with COPD assessed as decrease maximal thickness of biofilm at 0.125 ug/mL after 2 days using flow cell culture relative to control. Format: functional, organism-based. Summed up: as §3
Assay [8] has as its system Haemophilus influenzae. In words: Antimicrobial activity against nontypeable Haemophilus influenzae isolate 2019 expressing GFP isolated from patient with COPD assessed as decrease biofilm formation at 0.125 ug/mL after 2 days using flow cell culture relative to control. Format: functional, organism-based. In short, it runs like this:
as §3

Assay [9] concerns Haemophilus influenzae. Nature of the assay: Antimicrobial activity against nontypeable Haemophilus influenzae isolate 2019 expressing GFP isolated from patient with COPD assessed as decrease in maximum thickness of biofilm in 2 days established biofilm at 0.125 ug/mL after 4 days using flow cell culture. Format: functional, organism-based. Summed up: as §3
The subject of assay [10] is Haemophilus influenzae. In words: Antimicrobial activity against nontypeable Haemophilus influenzae isolate 2019 expressing GFP isolated from patient with COPD assessed as viability at 0.125 ug/mL incubated for 2 days measured on day 4 using flow cell culture. Format: functional, organism-based.
The test system of assay [11] is Haemophilus influenzae. In words: Antimicrobial activity against azithromycin-resistant nontypeable Haemophilus influenzae isolate S43 assessed as inhibition of biofilm formation at >64 ug/mL. Format: functional, organism-based. In short, it runs like this: as §2
The subject of assay [12] is Haemophilus influenzae. Nature of the assay: Antimicrobial activity against azithromycin-resistant nontypeable Haemophilus influenzae isolate S57 assessed as inhibition of biofilm formation at 64 ug/mL after 7 hrs using crystal violet. Format: functional, organism-based.
Assay [13] relates to Haemophilus influenzae. In words: Antimicrobial activity against nontypeable Haemophilus influenzae isolate 2019 expressing GFP isolated from patient with COPD assessed as viability at 0.125 ug/mL after 2 days using flow cell culture. Format: functional, organism-based. In short, it runs like this: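 Flow-cell biofilms of GFP-expressing strain 2019 grown 2 days with or without 0.125 μg/ml antibiotic, then stained with propidium iodide for 15 min.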

In assay [14] the test system is Haemophilus influenzae. In words: Antimicrobial activity against nontypeable Haemophilus influenzae isolate 2019 expressing GFP isolated from patient with COPD assessed as decrease biomass of biofilm at 0.125 ug/mL after 2 days using flow cell culture relative to control. Format: functional, organism-based. Summed up: as §3
The subject of assay [15] is Haemophilus influenzae. Nature of the assay: Antimicrobial activity against nontypeable Haemophilus influenzae isolate 2019 expressing GFP isolated from patient with COPD assessed as decrease in biomass of biofilm at 0.125 ug/mL incubated for 2 days measured after day 4 using flow cell culture. Format: functional, organism-based. Summed up: as §3
In assay [16] the test system is Haemophilus influenzae. In words: Antimicrobial activity against azithromycin-resistant nontypeable Haemophilus influenzae isolate S44 assessed as inhibition of biofilm formation at >64 ug/mL. Format: functional, organism-based. Summed up: as §2
The subject of assay [17] is Haemophilus influenzae. In words: Antimicrobial activity against nontypeable Haemophilus influenzae isolate 2019 expressing GFP isolated from patient with COPD assessed as decrease in biofilm formation at 0.125 ug/mL treated for 4 days measured on day 2 to 4 using flow cell culture. Format: functional, organism-based. Summed up:
as §3

The subject of assay [18] is Haemophilus influenzae. In words: Antimicrobial activity against nontypeable Haemophilus influenzae isolate 2019 expressing GFP isolated from patient with COPD assessed as growth inhibition at 0.125 ug/mL […]. Format: functional, organism-based.
For assay [19], the system named is Haemophilus influenzae. Nature of the assay: Antimicrobial activity against nontypeable Haemophilus influenzae isolate 2019 expressing GFP isolated from patient with COPD assessed as decrease in established biofilm formation at 0.125 ug/mL treated for 4 days measured on day 2 to 4 using flow cell culture. Format: functional, organism-based. Summed up:
as §3

The test system of assay [20] is Haemophilus influenzae. In words: Antimicrobial activity against nontypeable Haemophilus influenzae isolate 2019 expressing GFP isolated from patient with COPD assessed as decrease in maximal thickness of biofilm at 0.125 ug/mL incubated for 2 days measured after days 4 using flow cell culture. Format: functional, organism-based. Summed up: as §3
Assay [21] concerns Haemophilus influenzae. In words: Antimicrobial activity against nontypeable Haemophilus influenzae isolate 2019 expressing GFP isolated from patient with COPD assessed as inhibition of biofilm formation at 0.25 ug/ml after 7 hrs using crystal violet. Format: functional, organism-based.
Assay [22] deals with Haemophilus influenzae. In words: Antimicrobial activity against nontypeable Haemophilus influenzae isolate 2019 expressing GFP isolated from patient with COPD assessed as maximal doubling time at 0.125 ug/mL using flow cell culture after 24 hrs. Format: functional. In short, it runs like this: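 Growth curves: overnight strain 2019 culture, 1 ml diluted into 24 ml supplemented BHI (starting OD600 <0.050), antibiotic 0.03–2 μg/ml. Shaken at 37°C, OD600 read hourly. Maximal doubling time taken from the curves. Also repeated in flow-cell medium (1% supplemented BHI in 150 mM NaCl).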

The subject of assay [23] is Haemophilus influenzae. In words: Antimicrobial activity against azithromycin-resistant nontypeable Haemophilus influenzae isolate S52 assessed as inhibition of biofilm formation at 8 ug/mL after 7 hrs using crystal violet. Format: functional, organism-based.
For assay [24], the system named is Haemophilus influenzae. Nature of the assay: Antimicrobial activity against nontypeable Haemophilus influenzae isolate 2019 expressing GFP isolated from patient with COPD assessed as maximal doubling time at 0.25 ug/mL using flow cell culture after 24 hrs. Format: functional, organism-based.
For assay [25], the system named is Haemophilus influenzae. In words: Antimicrobial activity against nontypeable Haemophilus influenzae isolate 2019 expressing GFP isolated from patient with COPD assessed as decrease in biomass of biofilm at 16 ug/mL after 2 days. Format: functional, organism-based. Summed up: as §1
Assay [26] relates to Haemophilus influenzae. In words: Antimicrobial activity against nontypeable Haemophilus influenzae isolate 2019 expressing GFP isolated from patient with COPD assessed as decrease in biofilm formation at 8 ug/mL after 2 days. Format: functional, organism-based. In short, it runs like this:
as §1

The subject of assay [27] is Haemophilus influenzae. Nature of the assay: Antimicrobial activity against nontypeable Haemophilus influenzae isolate 2019 expressing GFP isolated from patient with COPD assessed as decrease in biomass of biofilm at 0.25 ug/mL after 2 days. Format: functional, organism-based. Summed up: as §1
The subject of assay [28] is Haemophilus influenzae. In words: Antimicrobial activity against nontypeable Haemophilus influenzae isolate 2019 expressing GFP isolated from patient with COPD assessed as decrease in biomass of 2 days established biofilm measured on day 4 using flow cell culture. Format: functional, organism-based. Summed up: as §1
The subject of assay [29] is Haemophilus influenzae. Nature of the assay: Antimicrobial activity against nontypeable Haemophilus influenzae isolate 2019 expressing GFP isolated from patient with COPD assessed as decrease in maximal thickness of biofilm at 0.25 ug/mL after 2 days. Format: functional, organism-based. In short, it runs like this:
as §1

The subject of assay [30] is Haemophilus influenzae. In words: Antimicrobial activity against nontypeable Haemophilus influenzae isolate 2019 expressing GFP isolated from patient with COPD assessed as decrease in maximal thickness of biofilm at 0.25 ug/mL after 4 days. Format: functional, organism-based. Summed up:
as §1

Assay [31] relates to Haemophilus influenzae. In words: Antimicrobial activity against nontypeable Haemophilus influenzae isolate 2019 expressing GFP isolated from patient with COPD by […] assay. Format: functional, organism-based. In short, it runs like this: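 MIC for strain 2019 carrying pRSM2211 determined by CLSI broth microdilution and Etest, performed by a hospital clinical microbiology laboratory.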

Assay [32] deals with Haemophilus influenzae. Nature of the assay: Antimicrobial activity against nontypeable Haemophilus influenzae isolate 2019 expressing GFP isolated from patient with COPD assessed as decrease in biomass of biofilm at 0.25 ug/mL after 4 days. Format: functional, organism-based. Summed up:
as §1

The test system of assay [33] is Haemophilus influenzae. In words: Antimicrobial activity against nontypeable Haemophilus influenzae isolate 2019 expressing GFP isolated from patient with COPD assessed as growth inhibition at 0.25 ug/mL using static culture after 24 hrs. Format: functional, organism-based.
Assay [34] has as its system Haemophilus influenzae. In words: Antimicrobial activity against nontypeable Haemophilus influenzae isolate 2019 expressing GFP isolated from patient with COPD assessed as decrease in maximal thickness of biofilm at 16 ug/mL after 2 days. Format: functional, organism-based. Summed up:
as §1

≈ marks a conversion by molar mass, not a printed value. Calls of active or inactive are those of the source. The rule behind the calls is not given here.

As for `CC[C@H]1OC(=O)[C@H](C)[C@@H](O[C@H]2C[C@@](C)(OC)[C@@H](O)[C@H](C)O2)[C@H](C)[C@@H](O[C@@H]2O[C@H](C)C[C@H](N(C)C)[C@H]2O)[C@](C)(O)C[C@@H](C)C(=O)[C@H](C)[C@@H](O)[C@]1(C)O`, the outcome in assay [1] was inactive.
`CC[C@H]1OC(=O)[C@H](C)[C@@H](O[C@H]2C[C@@](C)(OC)[C@@H](O)[C@H](C)O2)[C@H](C)[C@@H](O[C@@H]2O[C@H](C)C[C@H](N(C)C)[C@H]2O)[C@](C)(O)C[C@@H](C)CN(C)[C@H](C)[C@@H](O)[C@]1(C)O` [AZITHROMYCIN]: the MIC in assay [2] worked out at 0.5 µg/mL (≈ 0.668 µM). For the same compound, the result in assay [3], in assay [4], in assay [5], in assay [6], in assay [7] and in assay [8] was Active. Also, the outcome in assay [9], in [11], in [12], in assay [14], in [16] and in assay [17] was Active. In addition, the result in assay [19], in [21] and in [23] was Active. Moreover, the outcome in assay [10], in assay [13], in assay [15], in assay [18] and in [20] was inactive. The Activity in [22] is reported as 44 min.
On to GENTAMICIN, for which the Activity in [24] was 51 min; in assay [28], “Dose-dependent effect”. Besides, the result in assay [25], in [26], in [33], in [1] and in [34] was Active. Besides, the outcome in assay [27], in [29], in [30] and in assay [32] was inactive. In assay [31], this compound showed an MIC of 2 µg/mL.

For the origin of these results see ChEMBL document CHEMBL1151453, “Subinhibitory concentrations of azithromycin decrease nontypeable Haemophilus influenzae biofilm formation and Diminish established biofilms” (2008).
